Here are results for one compound from ChEMBL document CHEMBL4130603, “Anti-inflammatory Grayanane Diterpenoids from the Leaves of Rhododendron molle” (J Nat Prod, 2018).

A word on the inhibition: it is the drop in the measured response relative to a control, in per cent. As a reminder, the pIC50 is the negative decadic logarithm of the IC50, by convention in mol/L.

Molecules are shown by their SMILES. pIC50: −log10 of the molar value. A value given as a limit tells only on which side of the number the result lay.

Data set [1] has as its system RAW264.7. Nature of the data set: Antiinflammatory activity in mouse RAW264.7 cells assessed as inhibition of LPS-induced nitric oxide production at 40 uM by griess assay relative to control. The data set is classed as functional. The method in brief:
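LPS-stimulated RAW 264.7 mouse macrophages; nitric oxide production measured; single-concentration screen of inhibition relative to control. Dexamethasone as positive control.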
A general note: Griess reagent forms a coloured azo dye with nitrite.

Data set [2] deals with RAW264.7. Nature of the data set: Antiinflammatory activity in mouse RAW264.7 cells assessed as inhibition of LPS-induced nitric oxide production by griess assay. The class given is functional, cell-based. In outline: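 RAW 264.7 mouse macrophages induced with LPS; NO production measured over five test concentrations to derive IC50; means ± SD, n = 3; dexamethasone positive control.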

Data set [3] can be described thus: Cytotoxicity against mouse RAW264.7 cells assessed as survival rate at 200 uM measured in absence of LPS by MTT assay relative to control. The class given is cell-based. The following applies: read-out: Survival. The method in brief: (§1)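 RAW 264.7 mouse macrophages treated with compound at 200 μM, with or without 1 μg/mL LPS. Viability read by MTT and expressed as survival rate (%). Values are means ± SD, n = 3.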
Background: Tetrazolium assays rely on reduction of a dye to a coloured formazan, in cell work by metabolically active cells.

Data set [4] is described as follows: Cytotoxicity against mouse RAW264.7 cells assessed as survival rate at 200 uM measured in presence of LPS by MTT assay relative to control. The data set is classed as cell-based. The following applies: read-out: Survival. The method in brief: as §1

Regarding `CC(=O)O[C@@H]1C[C@]23C[C@@](C)(O)[C@H](CC[C@H]2[C@@](C)(O)[C@@H]2[C@@H](Cl)[C@H](O)C(C)(C)[C@@]12O)[C@H]3O`, the inhibition at 40 µM with RAW264.7 [1] is over 50%. In addition, the negative logarithm of the IC50 (pIC50) with RAW264.7 [2] was 5.24. Besides, the viability at 200 µM in data set [3] was determined as 99.3%; in data set [4], 95.2%.
